Measurements from PMC7422904 (Translational Vision Science & Technology, 2020).

What was measured:
[1] = test system: chicken chorioallantoic membranes; assay: Hen's egg test in chorioallantoic membrane
In short: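 Fertilized hen eggs incubated 10 days at 37 ± 1°C and 60 ± 1% relative humidity. Shell opened and inner membranes removed. Test compound (40, 80, 160, 320 µg) applied to the CAM and watched for 300 s. Controls: 0.9% NaCl (negative) and 0.1 M NaOH (positive); N = 10. Onset times of hemorrhage, lysis and coagulation were weighted 5, 7 and 9 in the OII equation.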

[2] = test system: ocular hypertensive rat eyes; format: in vivo, Wistar rats; conditions: ocular hypertensive rats, single drop, Bimatoprost 8.8 µg/eye, N = 6
In short: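 Male Wistar rats (7–10 weeks) under i.p. ketamine/xylazine (90:10 mg/kg) plus topical 0.5% proxymetacaine. Right eye received 30 µL HA (10 mg/mL) intracamerally near the limbus, weekly for 3 weeks. Dosing (one 20 µL drop) began once IOP was raised. Groups: saline, test compound, bimatoprost, combination, normotensive saline; N = 6. IOP: TonoPen Vet on unsedated rats, mean of four readings.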

Compound | irritancy classification in words (HET-CAM) ([1]; PnPP-19 at all concentrations tested, NaOH at 0.1 M, 300 seconds) | OII ± SEM (ocular irritation index) ([1]; positive control 0.1 M, observed 300 seconds, N = 10) | ability to reduce IOP (in words) [2]
[Na+].[OH-] [0.1 M NaOH, sodium hydroxide] | severely irritating | 20.11± 0.32 | –
CCNC(=O)CCC/C=C\C[C@@H]1[C@@H](/C=C/[C@@H](O)CCc2ccccc2)[C@H](O)C[C@@H]1O [Bimatoprost] | – | – | not able to reduce IOP
